Experimental data: EPA's CvTdb concentration-time database

Assays:
[1] = tested on: Mouse; assay: concentration in plasma after dosing; conditions: 10 min; dosed: 2-Hydroxy-4-methoxybenzophenone; 50 mg/kg; iv; Male; B6C3F1
[2] = tested on: Rat; assay: concentration in plasma after dosing; conditions: dosed: 2-Hydroxy-4-methoxybenzophenone, 500 mg/kg, oral, Female, F344
[3] = tested on: Rat; assay: concentration in plasma after dosing; conditions: dosed: 2-Hydroxy-4-methoxybenzophenone, 500 mg/kg, oral, Male, F344
[4] = tested on: Mouse; assay: concentration in plasma after dosing; conditions: 2 h; dosed: 2-Hydroxy-4-methoxybenzophenone; 50 mg/kg; iv; Female; B6C3F1
[5] = tested on: Rat; assay: concentration in plasma after dosing; conditions: 0.5 h; dosed: Primidone; 130 mg/kg; oral; Female; F344
[6] = tested on: Rat; assay: concentration in plasma after dosing; conditions: 9 h; dosed: Primidone; 80 mg/kg; oral; Female; F344
[7] = tested on: Rat; assay: concentration in plasma after dosing; conditions: 1.5 h; dosed: Primidone; 30 mg/kg; oral; Female; F344
[8] = tested on: Hamster; assay: concentration in plasma after dosing; conditions: dosed: 2,4-Dichlorophenoxyacetic acid, 2.0 mg/kg, oral, Male, Syrian Golden
Outline: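 A PubMed search, classifier screening and manual review identified published in vivo toxicokinetic studies, which together with two structured collections supplied concentration-versus-time and amount-versus-time points. Points were mostly digitised from plot screenshots with WebPlotDigitizer, otherwise copied from tables. Dose, route, subject details and medium were hand-curated from each paper, and sampling and analytical methods are those of the sources, often unreported.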

[9] = tested on: Rat; assay: concentration in brain after dosing; conditions: 3 h; dosed: alpha-Thujone; 25 mg/kg; oral; Female; Harlan Sprague Dawley
[10] = tested on: Rat; assay: concentration in brain after dosing; conditions: 1.5 h; dosed: alpha-Thujone; 50 mg/kg; oral; Male; Harlan Sprague Dawley
[11] = tested on: Rat; assay: concentration in brain after dosing; conditions: 0.5 h; dosed: alpha-Thujone; 50 mg/kg; oral; Female; Harlan Sprague Dawley
[12] = tested on: Rat; assay: concentration in brain after dosing; conditions: 2 min; dosed: alpha-Thujone; 50 mg/kg; oral; Male; Harlan Sprague Dawley
[13] = tested on: Rat; assay: concentration in plasma after dosing; conditions: 1.5 h; dosed: alpha-Thujone; 50 mg/kg; oral; Female; Harlan Sprague Dawley
[14] = tested on: Rat; assay: concentration in plasma after dosing; conditions: 3 h; dosed: alpha-Thujone; 25 mg/kg; oral; Female; Harlan Sprague Dawley
[15] = tested on: Rat; assay: concentration in plasma after dosing; conditions: 6 h; dosed: alpha-Thujone; 25 mg/kg; oral; Male; Harlan Sprague Dawley
[16] = tested on: Rat; assay: concentration in plasma after dosing; conditions: 0.5 h; dosed: alpha-Thujone; 50 mg/kg; oral; Male; Harlan Sprague Dawley
[17] = tested on: Rat; assay: concentration in plasma after dosing; conditions: 0.5 h; dosed: alpha-Thujone; 25 mg/kg; oral; Male; Harlan Sprague Dawley
[18] = tested on: Rat; assay: concentration in plasma after dosing; conditions: 5 min; dosed: alpha-Thujone; 50 mg/kg; oral; Female; Harlan Sprague Dawley
[19] = tested on: Rat; assay: concentration in liver after dosing; conditions: 12 h; dosed: Perfluorohexane-1-sulphonic acid – potassium salt; 16 mg/kg; oral; Female; F344
[20] = tested on: Rat; assay: concentration in kidney after dosing; conditions: 12 h; dosed: Perfluorohexane-1-sulphonic acid – potassium salt; 16 mg/kg; oral; Female; Harlan Sprague Dawley
[21] = tested on: Rat; assay: concentration in kidney after dosing; conditions: 1200 h; dosed: Perfluorohexane-1-sulphonic acid – potassium salt; 16 mg/kg; oral; Male; Harlan Sprague Dawley
[22] = tested on: rat; assay: amount in urine after dosing (umol); conditions: inhalation, duration: 4 hr, F344 (Harlan Winkelmann)
[23] = tested on: Rat; assay: concentration in plasma after dosing; conditions: 20 min; dosed: Pyridine; 10 mg/kg; oral; Female; Harlan Sprague-Dawley
[24] = tested on: Rat; assay: concentration in plasma after dosing; conditions: 2 h; dosed: Pyridine; 10 mg/kg; iv; Male; F344
[25] = tested on: Rat; assay: concentration in plasma after dosing; conditions: dosed: Pyridine, 5 mg/kg, oral, Male, F344
[26] = tested on: Rat; assay: concentration in plasma after dosing; conditions: dosed: Pyridine, 25 mg/kg, oral, Female, Harlan Sprague-Dawley
[27] = tested on: Rat; assay: concentration in plasma after dosing; conditions: dosed: Pyridine, 5 mg/kg, iv, Male, F344
[28] = tested on: Rat; assay: concentration in plasma after dosing; conditions: 20 min; dosed: Methyleugenol; 37 mg/kg; oral; Male; F344/N
[29] = tested on: Rat; assay: concentration in plasma after dosing; conditions: dosed: Methyleugenol, 37 mg/kg, iv, Female, F344
[30] = tested on: Rat; assay: concentration in plasma after dosing; conditions: dosed: Methyleugenol, 37 mg/kg, oral, Male, F344/N
[31] = tested on: Rat; assay: concentration in plasma after dosing; conditions: dosed: Methyleugenol, 37 mg/kg, oral, Male, F344/N; remark: listed apart in the source

O=C(c1ccccc1)c1ccc(O)cc1O [2,4-Dihydroxybenzophenone]
Conditions | concentration in plasma [ng/mL]
[1] | 3210
[4] | 46.1

concentration in plasma [ng/mL]
Conditions | [2] | [3]
0.5 h | 669 | 162
12 h | 198 | 148

CCC1(c2ccccc2)C(=O)NCNC1=O [Primidone]
Conditions | concentration in plasma [ng/mL]
[5] | 35300
[6] | 21600
[7] | 20600

O=C(O)COc1ccc(Cl)cc1Cl [2,4-Dichlorophenoxyacetic acid]
[8]
Conditions | concentration in plasma [ng/mL]
2.5 h | 200
5 min | 2770
10 min | 10300

CC(C)[C@]12CC(=O)[C@H](C)[C@H]1C2 [alpha-Thujone]
Conditions | concentration in brain [ng/g] | concentration in plasma [ng/mL]
[9] | 919 | –
[10] | 1800 | –
[11] | 878 | –
[12] | 23.4 | –
[13] | – | 560
[14] | – | 180
[15] | – | 267
[16] | – | 2180
[17] | – | 324
[18] | – | 201

O=S(=O)([O-])C(F)(F)C(F)(F)C(F)(F)C(F)(F)C(F)(F)C(F)(F)F.[K+] [Perfluorohexane-1-sulphonic acid – potassium salt]
Conditions | concentration in kidney [ng/g] | concentration in liver [ng/g]
[19] | – | 70300
[20] | 31200 | –
[21] | 2640 | –

CC(C)(O)CO [2-methyl-1,2-propanediol]
[22]
Conditions | amount in urine
5.902 h, dosed: ethyl tert-butyl ether, 4.5 ppm | 0.0942
5.941 h, dosed: methyl tert-butyl ether, 38.7 ppm | 1.91
5.99 h, dosed: ethyl tert-butyl ether, 40.6 ppm | 0.962
11.87 h, dosed: ethyl tert-butyl ether, 4.5 ppm | 0.122
11.94 h, dosed: methyl tert-butyl ether, 38.7 ppm | 1.17
11.96 h, dosed: ethyl tert-butyl ether, 40.6 ppm | 0.855
11.97 h, dosed: methyl tert-butyl ether, 4.5 ppm | 0.56
17.81 h, dosed: ethyl tert-butyl ether, 4.5 ppm | 0.0535
17.95 h, dosed: methyl tert-butyl ether, 38.7 ppm | 0.268
18.01 h, dosed: ethyl tert-butyl ether, 40.6 ppm | 0.254
18.01 h, dosed: methyl tert-butyl ether, 4.5 ppm | 0.155
23.76 h, dosed: ethyl tert-butyl ether, 4.5 ppm | 0.0171
23.93 h, dosed: methyl tert-butyl ether, 38.7 ppm | 0.126
23.95 h, dosed: methyl tert-butyl ether, 4.5 ppm | 0.0371
23.96 h, dosed: ethyl tert-butyl ether, 40.6 ppm | 0.0668
29.72 h, dosed: ethyl tert-butyl ether, 4.5 ppm | 0.015
29.91 h, dosed: methyl tert-butyl ether, 38.7 ppm | 0.0631
29.93 h, dosed: ethyl tert-butyl ether, 40.6 ppm | 0.0668
29.96 h, dosed: methyl tert-butyl ether, 4.5 ppm | 0.023

c1ccncc1 [Pyridine]
Conditions | concentration in plasma [ng/mL]
[23] | 2070
[24] | 1320

concentration in plasma [ng/mL]
Conditions | [25] | [26] | [27]
0.5 h | – | – | 2590
1 h | 2530 | 21100 | –
8 h | 1390 | 15100 | 881

C=CCc1ccc(OC)c(OC)c1 [Methyleugenol]
Conditions | concentration in plasma [ng/mL]
[28] | 246

Conditions | concentration in plasma [ng/mL]
[29], 0.25 h | 9760
[29], 1.5 h | 576
[30], 0.5 h | 293
[30], 3 h | 21.9
[31], 5 min | 670
[31], 6 h | 11.6
